# Sampled rows, rich in hits. Any-hit rate of the full collection: about 2.6%.
# SMARCA2 act – SMARCA2 function activation, primary screen; MG213 cells, MMTV-luciferase reporter, dexamethasone, overnight; hit rate 1% among 370,000; activation, % at 9.1 µM; AID 652017; in the data active = activation above about 7.8%;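 also: 0% = vehicle wells and 100% = reference activator wells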
# esBAF inh – SWI/SNF esBAF complex inhibition; reporter increase, % at 12.5 µM; mouse ES cells, Bmi1-luciferase knock-in reporter, 24 h; 100% = twice the neutral-well signal; AID 602393; hit rate 2% among 350,000; in the data active = activation above about 40%;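 also: 0% = median of the plate's neutral control wells and 100% = double that signal; a rise in the Bmi1 reporter signal indicates esBAF inhibition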
# ARFGAP1 inhibitor – inhibitors of rat ARFGAP1; Arfgap1-stimulated ARF1 GTP hydrolysis, GDP FP detection; inhibition, % at 16.5 µM; hit rate 0.26% among 360,000;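 active = inhibition above a per-plate limit, mean inhibition of low control wells plus 3 SD, cut at about 25% in these data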;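 also: 0% = DMSO wells with enzyme and 100% = wells lacking Arfgap1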
# Target sequence (Q62848 1-136 limits assumed): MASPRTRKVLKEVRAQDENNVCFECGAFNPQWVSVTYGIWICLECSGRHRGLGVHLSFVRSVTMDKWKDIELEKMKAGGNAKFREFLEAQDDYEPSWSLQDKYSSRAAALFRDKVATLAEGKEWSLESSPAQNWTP
#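 Material: rat Arfgap1 GAP domain (His6, aa 1-136), purified enzyme. Also added: human ARF1(Δ1-17)-GTP substrate. Compound dosing: 16.5 µM single point, 1.26% DMSO. Timing: enzyme reaction 120 min at 25 °C after 20 min preincubation. Signal: GDP detection by fluorescence polarization. Read-out basis: percent inhibition of GAP-stimulated GDP formation, scaled between DMSO and no-Arfgap1 medians.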
# ASAP1 inh – inhibitors of human ASAP1 ArfGAP activity. Q9ULH1. ASAP1-stimulated ARF1 GTP hydrolysis, GDP FP detection. inhibition, % at 16.5 µM. hit rate 0.19% among 360,000. AID 624377; in the data active = inhibition above about 25%;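 also: 0% = vehicle with enzyme and substrate and 100% = no enzyme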
# Target sequence (Q9ULH1 325-724 limits assumed): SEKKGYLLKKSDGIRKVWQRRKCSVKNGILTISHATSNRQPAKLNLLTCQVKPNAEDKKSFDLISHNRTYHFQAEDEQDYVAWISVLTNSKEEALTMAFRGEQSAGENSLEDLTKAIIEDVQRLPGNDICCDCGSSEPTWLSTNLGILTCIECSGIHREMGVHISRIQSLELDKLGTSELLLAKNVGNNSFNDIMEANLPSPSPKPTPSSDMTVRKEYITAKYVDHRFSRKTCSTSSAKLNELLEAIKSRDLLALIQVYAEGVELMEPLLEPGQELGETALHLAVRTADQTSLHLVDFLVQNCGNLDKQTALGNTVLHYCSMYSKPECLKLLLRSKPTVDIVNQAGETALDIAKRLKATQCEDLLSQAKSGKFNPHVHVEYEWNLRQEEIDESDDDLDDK
# * hit, by the source's call; ? = inconclusive; / = no result shown.
SMILES,SMARCA2 act,esBAF inh,ARFGAP1 inhibitor,ASAP1 inh
CC(=O)Nc1ccc(SCc2ncc(-c3ccccc3)o2)cc1,4,55*,-3,5
COc1ccc(S(=O)(=O)N[C@H]2CC[C@H](CCNC(=O)Cc3ccccn3)O[C@@H]2CO)cc1,/,-3,/,/
Cc1cccc(-c2cnn(-c3ccccc3)c2N)c1,1,56*,-4,5
COc1ccc(/C=C/c2ccc3cccc(O)c3n2)cc1Br,2,44*,-5,-7
C=CCn1cccc(C(=O)Nc2ccc(C)c(Cl)c2)c1=O,2,?,-6,1
Cc1ccc(NCCC(=O)c2cccs2)cc1Cl,4,55*,1,0
O=C(C[C@H]1CC[C@@H]2[C@H](COC[C@@H](O)CN2C(=O)Nc2ccc(F)cc2)O1)NCC1CC1,/,3,/,/
O=C([C@H]1[C@H](CO)[C@H]2Cn3c(ccc(-c4ccccc4)c3=O)[C@@H]1N2CCC(F)(F)F)N1CCCCC1,/,-1,/,/
CCSc1nnc(NC(=O)C2CCCN(C(=O)c3ccc(Cl)cc3)C2)s1 (configuration not stated),0,3,-11,-9
C[C@@H]1CN([C@H](C)CO)C(=O)c2cc(C#Cc3ccccc3F)cnc2O[C@@H]1CN(C)S(C)(=O)=O,/,-1,/,/
COc1ccc(-n2c(C)cc(C(=O)NC3CCCCC3)c2C)cc1,4,54*,6,10
CC#CC(=O)N1CCC(C(=O)Nc2ccc(Oc3ccccc3)nc2)CC1,0,41*,-4,-11
O=C(c1cc2ccccc2oc1=O)N(Cc1cccc(Br)c1)C1CCS(=O)(=O)C1 (configuration not stated),0,24,1,2
N#CC1CC(c2ccccc2)=NN1c1ccccc1[N+](=O)[O-] (configuration not stated),6,52*,-2,15
Cn1c(=O)cc(OCCCC(=O)NCc2ccccn2)c2ccccc21,0,-7,-7,0
COCCNc1nc(NCCCN2CCCC2=O)c2sc(-c3ccccc3)cc2n1,-3,-2,2,19
O=C(C[C@@H]1CC[C@@H]2[C@H](COC[C@H](O)CN2Cc2ccccc2)O1)NCCc1ccccc1,/,-4,/,/
Cn1c(NCc2ccccc2O)nc2ccccc21,2,53*,-3,-13
O=C(Nc1ccc(NC(=O)c2cccs2)cn1)c1ccccc1,5,/,5,17
Cc1noc(C)c1S(=O)(=O)Nc1ccc2c(c1)C(=O)N([C@@H](C)CO)C[C@@H](C)[C@@H](CN(C)C(=O)NC1CCCCC1)OCCCC[C@@H](C)O2,/,3,/,/
C[C@H](CO)N1C[C@H](C)[C@@H](CN(C)Cc2ccccc2)Oc2c(NC(=O)Nc3ccc(F)cc3)cccc2C1=O,/,-5,/,/
O=C(C1=C(O)C(=O)N(CCc2ccccc2)C1c1ccncc1)c1cc2ccccc2o1 (configuration not stated),2,/,-2,-12
CCc1cccc(NC(=O)c2sc3nc4n(c(=O)c3c2C)CCC4)c1,3,63*,-5,7
Cc1ccc(O)c(C2=Nc3ccccc3C2(C)C)c1,0,67*,0,6
COc1ccccc1OCCCOc1ccc([N+](=O)[O-])cc1Cl,6,56*,-6,6
SMILES,SMARCA2 act,esBAF inh,ARFGAP1 inhibitor,ASAP1 inh
COc1ccc(OC)c(/C=N/N(C)c2ccccc2)c1,0,73*,-11,-4
O=C(Nc1ccc2c(c1)C(=O)OC2)c1ccc(Cl)cc1Cl,0,53*,-5,10
CCC(=O)N1[C@@H](CO)[C@H](c2ccc(-c3ccccc3)cc2)[C@@H]1CNC(=O)COC,/,1,/,/
CC(C)(C)Cc1nnc(NC(=O)CSc2ccccc2)s1,-1,72*,-7,3
C/C=C/c1ccc2c(c1)O[C@@H](CN(C)Cc1cccc(F)c1)[C@@H](C)CN([C@@H](C)CO)S2(=O)=O,/,-4,/,/
c1ccc(CCc2nc(-c3ccccc3)no2)cc1,1,46*,-7,3
Cc1ccc(C2=[N+]([O-])C(C)(C)N(O)C2(C)C)cc1,-4,/,-11,14
Cc1ccc2c(c1)c1nc3ccccc3nc1n2CCN1CCOCC1,-1,60*,9,1
CN1CCc2c(sc3nc(SCC(=O)NCc4ccco4)n(-c4ccccc4)c(=O)c23)C1,2,70*,8,5
CCCN1C(=O)/C(=C/c2ccc(N3CCOCC3)cc2)NC1=S,-3,/,6,2
COc1ccc(C(O)c2nc(-c3ccc4ccccc4c3)cs2)cc1 (configuration not stated),-1,58*,11,-3
CCOC(=O)c1c(C)[nH]c(N=Nc2ccccc2)c1C,5,89*,-4,-2
CN=Cc1sc2ccccc2c1O,-2,6,4,3
O=C(C[C@H]1CC[C@H](NC(=O)C2CCOCC2)[C@H](CO)O1)NCc1ccccc1Cl,/,2,/,/
Cc1ccc(/C(N)=N/OC(=O)Cc2cccs2)cc1,5,55*,4,-6
N#Cc1c(-c2ccc([N+](=O)[O-])cc2)nc2n(c1=O)CCS2,-2,-3,8,0
CCN1C(=O)[C@H]2[C@@H](c3ccc(C)cc3)N3C(=O)N(c4ccc(C)cc4)C(=O)[C@@]3(CC)[C@H]2C1=O,4,47*,11,7
CC(=O)Nc1ccc(Oc2nc(-c3ccccn3)nc3ccccc23)cc1,7.9*,/,-11,-14
O=C(C[C@H]1C[C@@H]2c3cc(NS(=O)(=O)c4ccc(F)cc4)ccc3O[C@@H]2[C@@H](CO)O1)NCc1ccccc1,/,-45,/,/
O=C(N[C@@H]1C=C[C@@H](CC(=O)N2CCOCC2)O[C@H]1CO)c1cccc(F)c1,/,0,/,/
O=C1NC[C@H](CCCCN2C[C@H](Cc3ccccc3)N(CC3CCCCC3)C(=O)C2=O)N(CCc2ccc(O)cc2)C1=O,-3,/,15,-8
COc1ccc(-c2nc(C3CCCCC3)no2)cc1OC,4,60*,-1,6
O=C(c1ccco1)N1CCN(c2ccc(Cl)cc2)CC1,5,48*,16,0
NC(=O)c1cc2ccc(O)cc2oc1=NCc1ccccc1,1,45*,-3,5
O=C(Nc1cc(F)ccc1F)N1C[C@@H]2[C@H](c3ccccc31)[C@H](CO)N2C(=O)c1ccccc1,/,0,/,/
SMILES,SMARCA2 act,esBAF inh,ARFGAP1 inhibitor,ASAP1 inh
Cc1ccc(S(=O)(=O)N(C)C[C@@H]2OCCCC[C@H](C)Oc3ccc(NC(=O)CCCN(C)C)cc3C(=O)N([C@H](C)CO)C[C@@H]2C)cc1,/,-1,/,/
C[C@@H]1CN([C@H](C)CO)C(=O)c2cc(C3=CCCCC3)cnc2O[C@H]1CN(C)C(=O)Cc1ccncc1,/,0,/,/
CC(C)(C)c1ccc(C(=O)c2cn[nH]c2-c2ccccc2O)cc1,4,63*,-13,5
COc1cccc(S(=O)(=O)Nc2ccc3c(c2)[C@H]2C[C@H](CC(=O)NCc4cccc(F)c4)O[C@@H](CO)[C@H]2O3)c1,/,-3,/,/
Clc1ccc(Cn2cnc3ccccc32)cc1,-7,-8,4,0
O=C(Nc1ccccc1)c1cc(C2CCCCN2S(=O)(=O)c2ccccc2)on1 (configuration not stated),-2,52*,8,13
COc1ccc(CNc2ccc([N+](=O)[O-])cn2)cc1,4,63*,2,15
CCCNC(=O)N1[C@H](C#N)[C@H](c2ccc(-c3ccccc3F)cc2)[C@H]1CO,/,5,/,/
